Source: ChEMBL document CHEMBL4411329, “Crown Ethers as Transthyretin Amyloidogenesis Inhibitors” (J Med Chem, 2019)
Activity calls are given as the source filed them. No cut-off for these calls is given here.

Columns and labels:
[1] = tested on: Transthyretin (Homo sapiens), P02766 [V50M]; assay: Inhibition of ANS binding to TTR V30M mutant (unknown origin) expressed in Escherichia coli assessed as increase in BC50 for ANS binding to TTR at 100 mM in presence of 150 mM Na+ by fluorescence-based assay
[2] = tested on: Transthyretin (Homo sapiens), P02766 [V50M]; assay: Inhibition of ANS binding to TTR V30M mutant (unknown origin) expressed in Escherichia coli assessed as increase in BC50 for ANS binding to TTR at 100 mM in presence of 150 mM K+ by fluorescence-based assay
[3] = tested on: Transthyretin (Homo sapiens), P02766 [V50M]; assay: Stabilization of TTR V30M mutant (unknown origin) expressed in Escherichia coli assessed as formation of TTR tetramer band formation at 40 to 100 mM after 4 mins by SDS-PAGE analysis based glutaraldehyde cross-linking assay
[4] = tested on: Transthyretin (Homo sapiens), P02766 [V50M]; assay: Inhibition of ANS binding to TTR V30M mutant (unknown origin) expressed in Escherichia coli assessed as increase in BC50 for ANS binding to TTR at 10 mM in presence of 150 mM Na+ by fluorescence-based assay
[5] = tested on: Transthyretin (Homo sapiens), P02766 [V50M]; assay: Inhibition of TTR V30M mutant (unknown origin)-mediated amyloid fibril formation expressed in Escherichia coli assessed as amyloid fibril percentage at 0.6 mM after 4 days by thioflavin-T-fluorescence based assay (reference value: 100%); design: scale not given: the % may be the effect or the level left
In short: (§1)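 Acid-driven aggregation: 2 μM E. coli-expressed V30M-TTR in 50 mM sodium acetate pH 4.2 held with compound at room temperature for 4 days. Stopped with 0.2 M Tris-HCl pH 8.0, then thioflavin-T added to 20 μM and fluorescence read at ex 440/em 484 nm. Values are amyloid fibril % relative to no-compound control.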

[6] = tested on: Transthyretin (Homo sapiens), P02766 [V50M]; assay: Inhibition of ANS binding to TTR V30M mutant (unknown origin) expressed in Escherichia coli assessed as increase in BC50 for ANS binding to TTR at 10 mM in presence of 150 mM K+ by fluorescence-based assay
[7] = tested on: Transthyretin (Homo sapiens), P02766 [V50M]; assay: Inhibition of TTR V30M mutant (unknown origin)-mediated amyloid fibril formation expressed in Escherichia coli assessed as amyloid fibril percentage at 10 mM after 4 days by thioflavin-T-fluorescence based assay (reference value: 100%); design: scale not given: the % may be the effect or the level left; in short: as §1
[8] = tested on: Transthyretin (Homo sapiens), P02766 [V50M]; assay: Inhibition of TTR V30M mutant (unknown origin)-mediated amyloid fibril formation expressed in Escherichia coli assessed as amyloid fibril percentage at 0.2 mM after 4 days by thioflavin-T-fluorescence based assay (reference value: 100%); design: scale not given: the % may be the effect or the level left; in short: as §1
[9] = tested on: Transthyretin (Homo sapiens), P02766 [V50M]; assay: Potentiation of diflunisal-induced stabilization of TTR V30M mutant (unknown origin) expressed in Escherichia coli assessed as formation of TTR tetramer band formation at 5 mM after 4 mins by SDS-PAGE analysis based glutaraldehyde cross-linking assay relative to diflunisal alone
In short: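 Glutaraldehyde 4 min at RT, borohydride quench, SDS-PAGE with silver stain, tetramer band quantified. Controls were pH 8.0 Tris buffer (positive) and pH 4.4 buffer without compound (negative).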

[10] = tested on: Transthyretin (Homo sapiens), P02766 [V50M]; assay: Stabilization of TTR V30M mutant (unknown origin) expressed in Escherichia coli assessed as formation of TTR tetramer band formation at 10 mM after 4 mins by SDS-PAGE analysis based glutaraldehyde cross-linking assay
[11] = tested on: Transthyretin (Homo sapiens), P02766 [V50M]; assay: Stabilization of TTR V30M mutant (unknown origin) expressed in Escherichia coli assessed as formation of TTR tetramer band formation after 4 mins by SDS-PAGE analysis based glutaraldehyde cross-linking assay
[12] = tested on: Transthyretin (Homo sapiens), P02766 [V50M]; assay: Inhibition of TTR V30M mutant (unknown origin)-mediated amyloid fibril formation expressed in Escherichia coli assessed as amyloid fibril percentage at 0.5 uM after 4 days by thioflavin-T-fluorescence based assay (reference value: 100%); design: scale not given: the % may be the effect or the level left; in short: as §1
[13] = tested on: Transthyretin (Homo sapiens), P02766 [V50M]; assay: Stabilization of TTR V30M mutant (unknown origin) expressed in Escherichia coli assessed as formation of TTR tetramer band formation at 2 uM after 4 mins by SDS-PAGE analysis based glutaraldehyde cross-linking assay
[14] = tested on: Transthyretin (Homo sapiens), P02766 [V50M]; assay: Inhibition of TTR V30M mutant (unknown origin)-mediated amyloid fibril formation expressed in Escherichia coli assessed as amyloid fibril percentage at 5 uM after 4 days by thioflavin-T-fluorescence based assay (reference value: 100%); design: scale not given: the % may be the effect or the level left; in short: as §1
[15] = tested on: Transthyretin (Homo sapiens), P02766 [V50M]; assay: Stabilization of TTR V30M mutant (unknown origin) expressed in Escherichia coli assessed as formation of TTR tetramer band formation at 1 uM after 4 mins by SDS-PAGE analysis based glutaraldehyde cross-linking assay
[16] = tested on: Transthyretin (Homo sapiens), P02766 [V50M]; assay: Inhibition of TTR V30M mutant (unknown origin)-mediated amyloid fibril formation expressed in Escherichia coli assessed as amyloid fibril percentage at 1.5 uM after 4 days by thioflavin-T-fluorescence based assay (reference value: 100%); design: scale not given: the % may be the effect or the level left; in short: as §1

| Structure (SMILES) | inhibition [1] | inhibition [2] | Activity [3] | inhibition [4] | Activity [5] | inhibition [6] | Activity [7] | Activity [8] | Activity [11] | further results |
| --- | --- | --- | --- | --- | --- | --- | --- | --- | --- | --- |
| C1COCCOCCOCCOCCO1 | Active | Active | Active |  |  |  |  |  |  |  |
| C1COCCOCCOCCO1 | Active | Active | Active |  |  |  |  |  |  |  |
| C1CCC2OCCOCCOC3CCCCC3OCCOCCOC2C1 (configuration not stated) | Active |  |  | Active | 100% | Active | 92% | 100% |  |  |
| O=C(O)c1ccc2c(c1)OCCOCCOCCOCCOCCO2 | Active |  |  | Active | 92% | Active |  | 99% | Dose-dependent effect | Activity [9]: Active; Activity [10]: 68% |
| c1ccc2c(c1)OCCOCCOCCOCCOCCO2 | Active |  |  | Active | 96% | Active | 47% | 100% | Dose-dependent effect |  |
| O=C(O)c1cc(-c2ccc(F)cc2F)ccc1O |  |  |  |  |  |  |  |  |  | Activity [12]: 80%; Activity [13]: 52%; Activity [14]: 3.1%; Activity [15]: 15%; Activity [16]: 35% |
